In the library only some 3% were active in any assay of this set; here they are far more common.
S100A4 MyoIIA: inhibitors of human S100A4 binding to myosin IIA peptide | P26447 | S100A4/TAMRA-MyoIIA peptide fluorescence polarization | inhibition, % at 10.7 µM | 0.14% of 360,000 active;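 active = mean inhibition of at least 70% across replicates, with every replicate also reaching that level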
Target sequence (P26447 whole entry, looked up): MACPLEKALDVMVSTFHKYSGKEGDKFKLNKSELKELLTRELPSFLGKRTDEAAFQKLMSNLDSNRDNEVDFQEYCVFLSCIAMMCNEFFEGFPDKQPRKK
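Test system – S100A4 monomer (human) · Compound – single-point compound testing · Schedule – 5 min incubation before reading · Probe or stimulus – TAMRA-labelled myosin IIA heavy-chain peptide probe, 5 nM · Benchmarks – neutral control DMSO, positive control TFP · Medium – Calcium-containing HEPES buffer, pH 7.2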
PGC1a acetyl inh: modulators of PGC1a acetylation; U2OS PGC1a acetylation, AlphaScreen anti-acetyl-lysine; with virally co-expressed GCN5 acetyltransferase; inhibition, % at 15.6 µM; 0.17% of 350,000 active;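 active = every replicate shows inhibition of at least 40%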;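 note: 0% = neutral control wells and 100% = positive control wells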
C2C12 statin: suppression of simvastatin myotoxicity. C2C12 myotubes + simvastatin, ATP luminescence, 48 h; scaled: DMSO 0, geranylgeraniol control 100. rescue of ATP level, % at 7.49 µM. 0.78% of 330,000 active. AID 602340;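 active = mean ATP rescue above about 67%, or every replicate alone reaching that limit, limit read from the data, passing the limit was not always enough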;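 note: myotubes were challenged with 10 µM simvastatin during compound exposure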
rRNA inh HTS: selective bacterial rRNA inhibition in E. coli. 1.6% of 350,000 active. GFP signal change (wild-type ribosome), % (no concentration beside the values). E. coli WT GFP vs humanized-ribosome RFP mutants, fluorescence, 24 h; stronger effect = lower value; DMSO median 0, no signal -100. AID 720706;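 active = significant combined selectivity score with lowered wild-type GFP, culture density cut under 30%, mutant RFP and density less affected; inactive = any of these conditions unmet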
SIRT5 block: inhibitors of human sirtuin-5 desuccinylase. Q9NXA8. Purified SirT5, succinyl-peptide AMC, trypsin-coupled fluorescence. inhibition, % at 15 µM. 1.1% of 330,000 active. AID 652115; in the data active = inhibition above about 15%
Target sequence (Q9NXA8 whole entry, looked up): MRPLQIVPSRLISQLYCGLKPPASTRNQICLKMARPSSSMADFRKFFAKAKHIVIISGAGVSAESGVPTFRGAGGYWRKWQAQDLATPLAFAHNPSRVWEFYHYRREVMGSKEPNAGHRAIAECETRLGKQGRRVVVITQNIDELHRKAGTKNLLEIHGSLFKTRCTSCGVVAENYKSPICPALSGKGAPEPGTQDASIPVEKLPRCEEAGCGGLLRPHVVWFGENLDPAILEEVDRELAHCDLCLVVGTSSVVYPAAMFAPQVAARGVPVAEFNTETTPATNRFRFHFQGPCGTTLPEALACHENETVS
Cneo AK release: causes C. neoformans cell lysis. adenylate kinase release luminescence, 4 h; normalised: neutral wells 0, clomiphene wells 100. lysis activity, % at 15 µM. 0.2% of 360,000 active. AID 651654;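 active = mean lysis activity across replicates of at least 80%, whatever share of replicates individually reach that level; inactive = mean lysis activity below 80%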
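Signal: Adenylate kinase release luminescence | Assay system: Log-phase Cryptococcus neoformans yeast cells | Input: Cells at 5 × 10^6 per mL | Buffer or medium: Fresh YPD growth medium | Compound: Single dose | Schedule: Static 4 h at 37 °C with compound, 1 h detection | Controls: Clomiphene | Read-out: Luminescence rise reflecting yeast cell lysis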
Numbers without * were called inactive; ? = inconclusive; nt = no result given; + = active, no number.

SMILES	S100A4 MyoIIA	PGC1a acetyl inh	C2C12 statin	rRNA inh HTS	SIRT5 block	Cneo AK release
C[C@@H]1CN([C@@H](C)CO)C(=O)c2cc(C3=CCCCC3)cnc2O[C@H]1CN(C)Cc1cccc(F)c1	-0.2	-19.0	nt	-1.1	6.3	1.1
O=C(Nc1nccs1)[C@H]1[C@H](CO)[C@H]2Cn3c(cccc3=O)[C@H]2N1C(=O)C1CC1	4.8	nt	0.3	2.8	-10.4	-4.3
COc1ccc(CN(C)C[C@H]2Oc3ccc(NS(=O)(=O)c4ccc(OC)cc4)cc3CC(=O)N([C@H](C)CO)C[C@@H]2C)cc1	3.6	-3.0	nt	-1.7	4.6	nt
CCOc1ccc(-c2c[n+]3c(n2-c2ccccc2)CCCCC3)cc1	2.5	nt	nt	-38.6*	-1.7	nt
CC(C)NC(=O)N(C)C[C@H]1OCCCC[C@H](C)Oc2ccc(NC(=O)Cc3ccccc3)cc2C(=O)N([C@@H](C)CO)C[C@H]1C	9.5	-1.2	nt	-1.7	-0.2	-0.4
COCCNC(=O)C[C@@H]1CC[C@@H]2[C@H](COC[C@@H](O)CN2S(=O)(=O)c2ccccc2C)O1	2.6	0.9	-6.8	-0.1	-0.3	90.7*
COc1ccc(-n2cccc2/C=C2\C(=N)N3N=C(C(C)C)SC3=NC2=O)cc1	2.5	nt	nt	-40.0	2.6	nt
Cc1ccsc1/C=C1\CCC(C2CCCC2)C1=O (stereo not drawn)	-6.4	-3.4	-5.4	-22.7*	-0.9	nt
O=C(C[C@H]1C=C[C@H](NC(=O)NC2CCCCC2)[C@H](CO)O1)NCc1ccc(F)cc1	-1.1	-12.4	5.7	-5.8	-0.3	-2.9
COc1ccccc1CNC(=O)C[C@H]1CC[C@H]2[C@@H](COc3ccc(NC(=O)Nc4ccc(F)c(F)c4)cc3C(=O)N2C)O1	-5.6	8.3	-33.4	-8.0	10.0	3.8
C[C@@H]1CCCCO[C@H](CN(C)Cc2ccccc2)[C@@H](C)CN([C@@H](C)CO)C(=O)c2cc(NC(=O)NC3CCCCC3)ccc2O1	-8.2	-10.3	nt	3.0	1.3	55.0
Cc1ccc(S(=O)(=O)Nc2cccc3c2O[C@H](CN(C)Cc2ccc(C(F)(F)F)cc2)[C@@H](C)CN([C@H](C)CO)C3=O)cc1	11.3	-18.2	29.2	2.3	1.0	0.2
C[C@@H]1CN([C@@H](C)CO)C(=O)c2ccccc2-c2ccccc2CO[C@H]1CN(C)Cc1ccccc1C(F)(F)F	?	-5.5	nt	0.9	27.6*	nt
CCOc1nc(Nc2ccc(OC)c(Cl)c2)nc(N2CCN(c3ccc(OC)cc3)CC2)n1	nt	4.8	nt	nt	nt	-0.2
CCNc1nc2nonc2nc1NCC	nt	-5.3	14.4	nt	nt	1.1
C/C=C/c1cnc2c(c1)C(=O)N([C@H](C)CO)C[C@@H](C)[C@@H](CN(C)C(=O)C1CCCCC1)O2	-1.2	5.0	24.0	6.7	-2.0	95.1*
CC1CCCC(NCC(O)COC(c2ccc(F)cc2)c2ccc(F)cc2)C1C (stereo not drawn)	-20.1	-20.5	-8.0	-52.9*	-3.4	9.3
Cc1oc(-c2ccc(Cl)cc2)nc1CS(=O)CC(=O)NC1CCCC1 (stereo not drawn)	1.5	-6.4	98.9*	-2.2	-1.3	0.2
O=C(Nc1ccccc1F)N1CC(=O)N2[C@@H](CO)[C@@H](c3ccc(C#CC4CC4)cc3)[C@@H]2C1	-10.3	6.4	nt	0.2	3.1	nt
O=C(Cc1ccc(NC(=O)C2CCCN(C(=O)CCc3ccccc3)C2)cc1)Nc1cccc(C(=O)N2CCCCC2)c1 (stereo not drawn)	0.0	nt	-4.0	-5.0	-1.7	-1.2
C[C@H](CO)N1C[C@H](C)[C@H](CN(C)Cc2ccc(Cl)c(Cl)c2)Oc2c(NC(=O)Nc3ccccc3)cccc2C1=O	0.2	-7.2	22.1	-1.9	-1.4	89.7*
CCC(c1nc2ccccc2c(=O)n1CCN1CCOCC1)N1C(=O)c2ccccc2C1=O (stereo not drawn)	nt	-17.9	140.7*	nt	nt	1.8
C[C@@H]1CN([C@@H](C)CO)C(=O)c2c(c3ccccc3n2C)-c2ccccc2CO[C@@H]1CN(C)C(=O)[C@H](C)c1ccccc1	-30.8	-115.2	nt	1.3	19.9*	nt
Cc1ccccc1-c1cnc2c(c1)C(=O)N([C@@H](C)CO)C[C@H](C)[C@@H](CN(C)C(=O)CN(C)C)O2	0.4	4.8	5.0	7.7	-1.5	53.8
Cc1csc(=O)n1CC(=O)OCc1nnc(-c2ccc(Cl)cc2)o1	+	0.5	-5.6	3.0	-3.6	8.7
SMILES	S100A4 MyoIIA	PGC1a acetyl inh	C2C12 statin	rRNA inh HTS	SIRT5 block	Cneo AK release
COc1ccc(N2CCN(C(=O)c3[nH]c(C(F)(F)F)nc3-c3ccccc3)CC2)cc1	-5.2	10.1	-0.6	-26.1*	0.9	1.8
CS/C(=N\S(=O)(=O)c1cccs1)Nc1ccc(Br)cc1F	-4.1	-13.7	-4.2	-23.2	0.7	-1.4
CCC(=O)Nc1nc2ccc(NC(=O)c3cc(OC)c(OC)c(OC)c3)cc2s1	5.4	-9.2	-27.4	-36.3*	-1.7	-0.5
CCOC(=O)CC(=O)CSc1ncc(C(=O)OCC)c(N)n1	nt	5.8	120.0*	nt	nt	0.8
O=C([C@H]1[C@H](CO)[C@H]2Cn3c(ccc(/C=C/c4ccccc4)c3=O)[C@H]2N1CC1CC1)N1CCOCC1	6.6	nt	32.0	-0.7	-31.5	0.4
COc1ccc(NC(=O)N(C)C[C@@H]2Oc3ccc(NC(=O)Nc4ccccc4)cc3C(=O)N([C@H](C)CO)C[C@@H]2C)cc1	-7.8	7.3	-11.3	-2.2	-4.0	-1.0
O=C(CCN1CCCCC1)N[C@H]1CC[C@H](CCn2cc(-c3ccccc3)nn2)O[C@@H]1CO	124.2*	8.2	7.2	0.9	2.6	2.7
O=C(CCN1CCCCC1)N[C@H]1CC[C@H](CCNS(=O)(=O)c2ccc(Cl)cc2)O[C@H]1CO	2.4	2.7	-1.2	-3.3	-1.2	-0.1
CC(=O)Oc1ccc(/C=C2/CCc3ccccc3C2=O)cc1	5.0	nt	5.3	-30.7*	2.9	-5.9
Cc1noc(C)c1COc1ccc(C(=O)N2CCN(S(=O)(=O)c3cccc(F)c3)CC2)cc1	-6.0	6.5	3.2	-6.0	27.9*	-0.4
O=C(Oc1ccc(Cl)cc1N1C(=O)CCC1=O)c1ccco1	nt	0.3	65.8*	nt	nt	0.7
O=C(COC(=O)c1ccc([N+](=O)[O-])s1)Nc1cccc(S(=O)(=O)NC2=NCCCCC2)c1	-0.9	nt	nt	1.9	26.2*	nt
CCCOc1ccc(/C(O)=C2/C(=O)C(=O)N(CCCn3ccnc3)C2c2ccc(C)o2)cc1 (stereo not drawn)	-3.9	5.4	-6.5	-18.4*	0.8	nt
